Results on 4 molecules are retold here after ChEMBL document CHEMBL1671800, “Synthesis and antimycobacterial properties of N-substituted 6-amino-5-cyanopyrazine-2-carboxamides” (2011).

≈ marks a conversion by molar mass, not a printed value. Calls of active or inactive are those of the source. The calls are words filed in the database; no cut-off is given here.

In experiment [1] the test system is Candida albicans. Put plainly: Antifungal activity against Candida albicans ATCC 44859 after 24 hrs by broth microdilution method. It is filed as functional. Summed up: (§1)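 Broth microdilution. Compounds in DMSO were diluted twofold in RPMI 1640 with glutamine, buffered to pH 7.0 with MOPS. Final DMSO was at most 2.5% (v/v). Plates were incubated statically, in the dark and humid, at 35 °C and read at 24 and 48 h.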

Experiment [2] deals with Candida tropicalis. Put plainly: Antifungal activity against Candida tropicalis 156 after 24 hrs by broth microdilution method. The class given is functional. Summed up:
as §1
(In general: Dilution methods test growth across graded concentrations, often in twofold steps.)

In experiment [3] the test system is Pichia kudriavzevii. Put plainly: Antifungal activity against Candida krusei E28 after 24 hrs by broth microdilution method. The class given is functional. Summed up:
as §1

Experiment [4] relates to Nakaseomyces glabratus. Description: Antifungal activity against Candida glabrata 20/I after 24 hrs by broth microdilution method. The class given is functional. Summed up: as §1
The test system of experiment [5] is Trichosporon beigelii. Description: Antifungal activity against Trichosporon beigelii 1188 after 24 hrs by broth microdilution method. It is filed as functional. Summed up: as §1
For experiment [6], the system named is Aspergillus fumigatus. Put plainly: Antifungal activity against Aspergillus fumigatus 231 after 24 hrs by broth microdilution method. The class given is functional. Summed up: as §1
Experiment [7] relates to Lichtheimia corymbifera. Description: Antifungal activity against Absidia corymbifera 272 after 24 hrs by broth microdilution method. It is filed as functional. Summed up:
as §1

Experiment [8] deals with Trichophyton mentagrophytes. Put plainly: Antifungal activity against Trichophyton mentagrophytes 445 after 72 hrs by broth microdilution method. The class given is functional. Summed up: (§2)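 Trichophyton mentagrophytes was tested by twofold broth microdilution in MOPS-buffered RPMI 1640 with glutamine, pH 7.0, with final DMSO at most 2.5% (v/v). Incubation was static, dark and humid at 35 °C, and plates were read at 72 and 120 h.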

The subject of experiment [9] is Trichophyton mentagrophytes. Description: Antifungal activity against Trichophyton mentagrophytes 445 after 120 hrs by broth microdilution method. It is filed as functional. Summed up: as §2
The subject of experiment [10] is Candida albicans. Put plainly: Antifungal activity against Candida albicans ATCC 44859 after 48 hrs by broth microdilution method. It is filed as functional. Summed up: as §1
The subject of experiment [11] is Candida tropicalis. Put plainly: Antifungal activity against Candida tropicalis 156 after 48 hrs by broth microdilution method. It is filed as functional. Summed up: as §1
Experiment [12] concerns Pichia kudriavzevii. Description: Antifungal activity against Candida krusei E28 after 48 hrs by broth microdilution method. The class given is functional. Summed up: as §1
Experiment [13] concerns Nakaseomyces glabratus. Put plainly: Antifungal activity against Candida glabrata 20/I after 48 hrs by broth microdilution method. The class given is functional. Summed up: as §1
Experiment [14] relates to Trichosporon beigelii. Put plainly: Antifungal activity against Trichosporon beigelii 1188 after 48 hrs by broth microdilution method. The class given is functional. Summed up:
as §1

Experiment [15] has as its system Aspergillus fumigatus. Description: Antifungal activity against Aspergillus fumigatus 231 after 48 hrs by broth microdilution method. It is filed as functional. Summed up:
as §1

The test system of experiment [16] is Lichtheimia corymbifera. Put plainly: Antifungal activity against Absidia corymbifera 272 after 48 hrs by broth microdilution method. It is filed as functional. Summed up:
as §1

The test system of experiment [17] is Mycobacterium tuberculosis. Description: Antimycobacterial activity against Mycobacterium tuberculosis H37Rv CNCTC My 331/88 after 14 days by microdilution method. It is filed as functional. The settings on record: H37Rv CNCTC My 331/88, 336 h. Summed up: (§3)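 Compounds in DMSO were diluted in Šula's semisynthetic medium, pH 5.5, to final 200–3.125 μg/mL, with DMSO at most 1% (v/v). Mycobacteria were added as a suspension in isotonic saline and grown at 37 °C. MIC was read visually after 14 days as the lowest concentration inhibiting growth.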

Experiment [18] has as its system Mycobacterium kansasii. Put plainly: Antimycobacterial activity against Mycobacterium kansasii CNCTC My 235/80 after 6 days by microdilution method. The class given is functional. Particulars: CNCTC My 235/80, 144 h. Summed up:
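Compounds were dissolved in DMSO and diluted in Šula's semisynthetic medium at pH 5.5, at final concentrations of 200 to 3.125 μg/mL in twofold steps; DMSO stayed ≤1% v/v. The strain was added as a suspension in isotonic saline and incubated at 37 °C. Growth was read visually after 6 days; MIC is the lowest concentration that inhibited growth. Pyrazinamide served as standard.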

The subject of experiment [19] is Mycobacterium avium. Description: Antimycobacterial activity against Mycobacterium avium CNCTC My 80/72 after 14 days by microdilution method. The class given is functional. The settings on record: CNCTC My 80/72, 336 h. Summed up:
as §3

The subject of experiment [20] is Mycobacterium avium. Put plainly: Antimycobacterial activity against Mycobacterium avium CNCTC My 152/73 after 14 days by microdilution method. It is filed as functional. The settings on record: CNCTC My 152/73, 336 h. Summed up: as §3
In experiment [21] the test system is Staphylococcus aureus. Put plainly: Antibacterial activity against Staphylococcus aureus CCM 4516/08 after 24 to 48 hrs by broth microdilution method. It is filed as functional, organism-based. Summed up:
(§4)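 Strains subcultured on Mueller-Hinton agar at 35 °C and passaged onto MHA before testing. Inoculum suspended in sterile 0.85% saline and adjusted to 0.5 McFarland (1.5×10^8 CFU/mL). Compounds in DMSO (final ≤1% v/v) in Mueller-Hinton broth at pH 7.0, with medium and DMSO-alone controls. Static incubation at 35 °C; MIC taken as 95% growth inhibition versus control at 24 and 48 h.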

Experiment [22] has as its system Escherichia coli. Description: Antibacterial activity against Escherichia coli CCM 4517 after 24 to 48 hrs by broth microdilution method. It is filed as functional, organism-based. Summed up: as §4
Experiment [23] relates to Pseudomonas aeruginosa. Put plainly: Antibacterial activity against Pseudomonas aeruginosa CCM 1961 after 24 to 48 hrs by broth microdilution method. The class given is functional, organism-based. Summed up:
as §4

Experiment [24] concerns Staphylococcus aureus. Description: Antibacterial activity against methicillin-resistant Staphylococcus aureus H 5996/08 after 24 to 48 hrs by broth microdilution method. The class given is functional, organism-based. Summed up:
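Strains were subcultured on Mueller-Hinton agar at 35 °C, and the inoculum was suspended in 0.85% saline to 0.5 McFarland (1.5×10^8 CFU/mL). Microdilution was done in Mueller-Hinton broth, pH 7.0, with final DMSO at most 1% (v/v). MIC, set at 95% growth inhibition versus control, was read after 24 and 48 h of static incubation at 35 °C.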

Experiment [25] concerns Staphylococcus epidermidis. Put plainly: Antibacterial activity against Staphylococcus epidermidis H 6966/08 after 24 to 48 hrs by broth microdilution method. The class given is functional, organism-based.
The subject of experiment [26] is Enterobacter sp. Put plainly: Antibacterial activity against Enterobacter sp. J 14365/ 08 after 24 to 48 hrs by broth microdilution method. The class given is functional, organism-based.
Experiment [27] deals with Klebsiella pneumoniae. Description: Antibacterial activity against Klebsiella pneumoniae D11750/08 after 24 to 48 hrs by broth microdilution method. The class given is functional, organism-based.
In experiment [28] the test system is Klebsiella pneumoniae. Description: Antibacterial activity against ESBL-positive Klebsiella pneumoniae J 14368/08 after 24 to 48 hrs by broth microdilution method. It is filed as functional, organism-based.
The mark [29] stands for this setting: Trichosporon beigelii, 1188, 24 h.
Setting [30] is: Aspergillus fumigatus, 231, 24 h.
[31] abbreviates: Lichtheimia corymbifera, 272, 24 h.
[32] abbreviates: Trichophyton mentagrophytes, 445, 72 h.
Setting [33] is: Trichophyton mentagrophytes, 445, 120 h.
The mark [34] stands for this setting: Trichosporon beigelii, 1188, 48 h.
The mark [35] stands for this setting: Aspergillus fumigatus, 231, 48 h.
Where [36] appears, read: Lichtheimia corymbifera, 272, 48 h.

`OC(Cn1cncn1)(Cn1cncn1)c1ccc(F)cc1F` [FLUCONAZOLE]: the MIC is 0.24 µM (≈ 0.0735 µg/mL) in experiment [1] (ATCC 44859, 24 h); greater than 500 µM in [2] (Candida tropicalis, 156, 24 h); 125 µM (≈ 38.3 µg/mL) in experiment [3] (E28, 24 h); 62.5 µM (≈ 19.1 µg/mL) in experiment [4]; 250 µM (≈ 76.6 µg/mL) in experiment [5] (setting [29]); greater than 500 µM in experiment [6] (setting [30]). Also, the MIC was greater than 500 µM in experiment [7] (setting [31]); 7.81 µM (≈ 2.39 µg/mL) in [8] (setting [32]); 125 µM (≈ 38.3 µg/mL) in [9] (setting [33]); 0.24 µM (≈ 0.0735 µg/mL) in experiment [10] (ATCC 44859, 48 h); greater than 500 µM in [11] (Candida tropicalis, 156, 48 h); 250 µM (≈ 76.6 µg/mL) in experiment [12] (E28, 48 h). Also, the MIC is 250 µM (≈ 76.6 µg/mL) in experiment [13], 500 µM (≈ 153 µg/mL) in experiment [14] (setting [34]), greater than 500 µM in experiment [15] (setting [35]) and greater than 500 µM in [16] (setting [36]).

`CCCCCNc1nc(C(N)=O)cnc1C#N`: the MIC in experiment [17] is greater than 200 µg/mL; in experiment [18] it was greater than 200 µg/mL; in experiment [19] it was greater than 200 µg/mL; in experiment [20], greater than 200 µg/mL; in experiment [1] (ATCC 44859, 24 h), 250 µM (≈ 58.3 µg/mL); in experiment [2] (Candida tropicalis, 156, 24 h), greater than 250 µM. In addition, the MIC in experiment [3] (E28, 24 h) was 62.5 µM (≈ 14.6 µg/mL); in [4], 250 µM (≈ 58.3 µg/mL); in experiment [5] (setting [29]) it was greater than 250 µM; in [6] (setting [30]), 250 µM (≈ 58.3 µg/mL); in experiment [7] (setting [31]), 125 µM (≈ 29.2 µg/mL); in experiment [8] (setting [32]) it was greater than 250 µM. Moreover, the MIC was greater than 250 µM in experiment [9] (setting [33]); greater than 250 µM in [10] (ATCC 44859, 48 h); greater than 250 µM in [11] (Candida tropicalis, 156, 48 h); 250 µM (≈ 58.3 µg/mL) in experiment [12] (E28, 48 h); greater than 250 µM in experiment [13]; greater than 250 µM in [14] (setting [34]). In addition, the MIC in [15] (setting [35]) and in experiment [16] (setting [36]) was greater than 250 µM in each case. Further, the result in [21], in experiment [22], in experiment [23], in [24], in [25] and in [26] was inactive. Moreover, the result in [27] and in experiment [28] was inactive.

Consider NYSTATIN, for which the MIC is 0.98 µM in experiment [1]; 1.95 µM in experiment [2]; 1.95 µM in experiment [3]; 1.95 µM in experiment [4]; 1.95 µM in experiment [5]; 1.95 µM in experiment [6]. Further, the minimum inhibitory concentration (MIC) in experiment [7] came to 15.6 µM; in experiment [8] it was 3.9 µM; in [9], 7.81 µM; in [10], 1.95 µM; in experiment [11] it was 3.9 µM; in experiment [12], 3.9 µM. Besides, the MIC in [13] turned out to be 1.95 µM; in experiment [14], 1.95 µM; in experiment [15] it was 3.9 µM; in [16], 31.2 µM.

For the molecule `N#Cc1ncc(C(N)=O)nc1Cl`, the MIC in [17] was 25 µg/mL (≈ 137 µM); in [18], 25 µg/mL (≈ 137 µM); in [19], 25 µg/mL (≈ 137 µM); in experiment [20], 25 µg/mL (≈ 137 µM); in experiment [1] (ATCC 44859, 24 h) it was 125 µM (≈ 22.8 µg/mL); in [2] (Candida tropicalis, 156, 24 h), greater than 500 µM. The MIC in [3] (E28, 24 h) is greater than 500 µM; in [4] it was greater than 500 µM; in [5] (setting [29]) it was greater than 500 µM; in experiment [6] (setting [30]), greater than 500 µM; in [7] (setting [31]) it was 250 µM (≈ 45.6 µg/mL); in experiment [8] (setting [32]), 62.5 µM (≈ 11.4 µg/mL). Besides, the MIC in experiment [9] (setting [33]) was 62.5 µM (≈ 11.4 µg/mL); in experiment [10] (ATCC 44859, 48 h) it was 125 µM (≈ 22.8 µg/mL); in experiment [11] (Candida tropicalis, 156, 48 h), greater than 500 µM; in experiment [12] (E28, 48 h), greater than 500 µM; in experiment [13] it was greater than 500 µM; in [14] (setting [34]), greater than 500 µM. For the same molecule, the MIC is greater than 500 µM in experiment [15] (setting [35]) and 250 µM (≈ 45.6 µg/mL) in experiment [16] (setting [36]). Also, the outcome in experiment [21], in [22], in [23], in experiment [24], in [25] and in [26] was inactive. In addition, the outcome in [27] and in experiment [28] was inactive.

What is called MIC is the lowest concentration found to suppress growth. A high value points to weaker potency.
